From ChEMBL document CHEMBL4732260, “Developing novel classes of protein kinase CK1δ inhibitors by fusing [1,2,4]triazole with different bicyclic heteroaromatic systems” (Eur J Med Chem, 2021)
Calls of active or inactive are those of the source. No cut-off for these calls is given here.

Assays:
[1] = molecular target: T1, Casein kinase I isoform delta (Homo sapiens, UniProt P48730); test: Inhibition of recombinant human N-terminal GST-tagged CK1delta (1 to 294 residues) at 40 uM using casein as substrate measured after 60 mins in presence of ATP by Kinase-Glo reagent-based luminescence assay relative to control
Target sequence in this assay (P48730 whole entry, looked up, the tested form may be a part, canonical isoform): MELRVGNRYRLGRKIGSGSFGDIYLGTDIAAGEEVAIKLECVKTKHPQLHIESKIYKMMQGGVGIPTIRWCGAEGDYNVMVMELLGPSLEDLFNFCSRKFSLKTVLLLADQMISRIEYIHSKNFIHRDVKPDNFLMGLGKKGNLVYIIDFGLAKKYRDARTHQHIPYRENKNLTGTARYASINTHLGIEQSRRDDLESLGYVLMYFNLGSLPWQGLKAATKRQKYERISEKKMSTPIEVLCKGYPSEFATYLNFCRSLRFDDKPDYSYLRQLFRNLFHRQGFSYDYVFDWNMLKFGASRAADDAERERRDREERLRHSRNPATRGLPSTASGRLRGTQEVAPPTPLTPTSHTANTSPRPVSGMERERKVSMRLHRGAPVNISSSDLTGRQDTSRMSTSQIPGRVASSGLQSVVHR

[2] = molecular target: T1, Casein kinase I isoform delta; test: Binding affinity to wild-type human full length CSNK1D (M1 to K409 residues) expressed in bacterial expression system at 10 uM by Kinomescan method relative to control
Summary of the method: (§1)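 KINOMEscan competition binding across the CK1 isoform panel, compound at 10 µM. Reported as % binding relative to a […].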
Target sequence in this assay (P48730 whole entry, looked up, the tested form may be a part, canonical isoform): as above

[3] = molecular target: T2, Casein kinase I isoform alpha-like (Homo sapiens) (UniProt Q8N752); test: Binding affinity to wild-type human full length CSNK1A1L (M1 to N337 residues) expressed in bacterial expression system at 10 uM by Kinomescan method relative to control; summary of the method: as §1
T2 sequence (whole entry): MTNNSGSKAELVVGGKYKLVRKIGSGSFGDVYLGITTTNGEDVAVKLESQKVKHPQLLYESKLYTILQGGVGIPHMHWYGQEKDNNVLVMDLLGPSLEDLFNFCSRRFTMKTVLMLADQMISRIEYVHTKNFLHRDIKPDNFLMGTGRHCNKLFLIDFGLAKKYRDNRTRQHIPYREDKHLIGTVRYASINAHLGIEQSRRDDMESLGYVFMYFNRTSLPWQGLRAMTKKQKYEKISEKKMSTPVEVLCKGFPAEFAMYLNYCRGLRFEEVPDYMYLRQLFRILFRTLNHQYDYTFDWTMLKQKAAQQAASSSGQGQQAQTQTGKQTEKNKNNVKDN

PBL [4] = test: Cytotoxicity against human PBL cells assessed as inhibition of cell growth after 72 hrs by resazurin based assay
Summary of the method: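 Gradient-isolated PBL held overnight in RPMI-1640 with 10% FBS. Non-adherent resting cells (no PHA) at 5×10^5 cells/mL, exposed to compounds for 72 h. Viability read as resazurin fluorescence at 590 nm over 4 h.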

[5] = molecular target: T1, Casein kinase I isoform delta; test: Inhibition of recombinant human full-length N-terminal GST-tagged CK1delta using casein as substrate measured after 10 mins in presence of ATP by Kinase-Glo reagent-based luminescence assay
Summary of the method: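 Full-length CK1δ at 26 nM with 0.1% casein and 4 µM ATP added, in 50 mM HEPES pH 7.5, 1 mM EDTA, 1 mM EGTA, 15 mM Mg acetate. Ten inhibitor concentrations from 100 to 0.026 µM. 10 min at 30 °C, Kinase-Glo stop, luminescence read after 10 min at 30 °C. IC50 given as mean ± standard error of three independent experiments.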
Target sequence in this assay (P48730 whole entry, the tested form may be a part, canonical isoform): as the sequence (P48730 whole entry, looked up, the tested form may be a part, canonical isoform) above

[6] = molecular target: Casein kinase I isoform gamma-1 (Homo sapiens) (UniProt Q9HCP0); test: Binding affinity to wild-type human partial length CSNK1G1 (T15 to S353 residues) expressed in bacterial expression system at 10 uM by Kinomescan method relative to control; summary of the method: as §1
Chain of Casein kinase I isoform gamma-1 (Homo sapiens) (Q9HCP0 whole entry, looked up, the tested form may be a part, canonical isoform): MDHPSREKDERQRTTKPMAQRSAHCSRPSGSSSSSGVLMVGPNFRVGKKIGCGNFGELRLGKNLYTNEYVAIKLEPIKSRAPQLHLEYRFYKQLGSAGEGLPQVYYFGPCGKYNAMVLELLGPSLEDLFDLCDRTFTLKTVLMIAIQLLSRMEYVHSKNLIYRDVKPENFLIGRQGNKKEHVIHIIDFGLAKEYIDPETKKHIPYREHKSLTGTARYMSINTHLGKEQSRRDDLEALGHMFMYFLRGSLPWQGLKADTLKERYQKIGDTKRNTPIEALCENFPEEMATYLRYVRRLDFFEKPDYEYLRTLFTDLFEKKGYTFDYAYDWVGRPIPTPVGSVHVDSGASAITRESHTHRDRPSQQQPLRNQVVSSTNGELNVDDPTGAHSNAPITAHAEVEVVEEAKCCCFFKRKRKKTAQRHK

[7] = molecular target: Casein kinase I isoform gamma-2 (Homo sapiens) (UniProt P78368); test: Binding affinity to wild-type human full length CSNK1G2 (M1 to K415 residues) expressed in bacterial expression system at 10 uM by Kinomescan method relative to control; summary of the method: as §1
Chain of Casein kinase I isoform gamma-2 (Homo sapiens) (P78368 whole entry, looked up, the tested form may be a part, canonical isoform): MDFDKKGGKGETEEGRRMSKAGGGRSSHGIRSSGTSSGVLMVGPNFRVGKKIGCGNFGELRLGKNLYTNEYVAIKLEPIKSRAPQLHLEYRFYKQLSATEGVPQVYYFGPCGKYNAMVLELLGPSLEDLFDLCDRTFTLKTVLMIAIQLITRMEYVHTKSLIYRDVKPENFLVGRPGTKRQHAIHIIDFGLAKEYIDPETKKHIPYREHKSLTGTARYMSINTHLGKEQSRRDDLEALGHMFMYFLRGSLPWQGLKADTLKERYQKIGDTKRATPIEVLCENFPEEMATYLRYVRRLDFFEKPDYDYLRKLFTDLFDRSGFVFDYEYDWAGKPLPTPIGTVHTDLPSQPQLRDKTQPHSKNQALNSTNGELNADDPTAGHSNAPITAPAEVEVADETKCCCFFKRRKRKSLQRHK

Fibroblast = test: Cytotoxicity against human fibroblast assessed as inhibition of cell growth after 72 hrs by resazurin based assay
Summary of the method: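 Normal adult fibroblasts grown in DMEM with 10% FBS, seeded at 2×10^4 cells per well. Compounds added after 24 h at several concentrations; viability read 72 h later by resazurin fluorescence at 590 nm over 4 h.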

[8] = molecular target: T3, Casein kinase I isoform epsilon (Homo sapiens, UniProt P49674); test: Binding affinity to wild-type human full length CSNK1E (M1 to K416 residues) expressed in bacterial expression system at 10 uM by Kinomescan method relative to control; summary of the method: as §1
Target sequence in this assay (P49674 whole entry, looked up, the tested form may be a part, canonical isoform): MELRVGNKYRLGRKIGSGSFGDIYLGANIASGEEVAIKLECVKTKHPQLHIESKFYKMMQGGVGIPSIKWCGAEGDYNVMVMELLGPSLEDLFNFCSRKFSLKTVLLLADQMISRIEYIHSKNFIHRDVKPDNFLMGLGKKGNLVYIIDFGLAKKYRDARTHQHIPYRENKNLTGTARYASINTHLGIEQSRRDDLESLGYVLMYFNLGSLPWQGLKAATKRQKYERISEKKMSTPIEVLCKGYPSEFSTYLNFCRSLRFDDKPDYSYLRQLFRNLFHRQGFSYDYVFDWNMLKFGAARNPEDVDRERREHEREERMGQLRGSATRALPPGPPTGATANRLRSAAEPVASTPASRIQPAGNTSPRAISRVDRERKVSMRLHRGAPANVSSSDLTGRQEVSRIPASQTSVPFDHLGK

[9] = molecular target: T1, Casein kinase I isoform delta; test: Inhibition of recombinant human N-terminal GST-tagged CK1delta (1 to 294 residues) using casein as substrate measured after 60 mins in presence of ATP by Kinase-Glo reagent-based luminescence assay
Target sequence in this assay (P48730 whole entry, the tested form may be a part, canonical isoform): as the sequence (P48730 whole entry, looked up, the tested form may be a part, canonical isoform) above

[10] = molecular target: T1, Casein kinase I isoform delta; test: ATP competitive inhibition of recombinant human N-terminal GST-tagged CK1delta (1 to 294 residues) in presence of varying level of ATP by Kinase-Glo reagent-based luminescence assay
Summary of the method: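 Truncated enzyme (16 ng) in 50 mM HEPES pH 7.5, 1 mM EDTA, 1 mM EGTA, 15 mM Mg acetate with 0.1% casein; ATP in the added mix at 4, 40 or 400 µM (Fig. 8-B gives 2, 20, 200 µM). 60 min at 30 °C, then Kinase-Glo, luminescence read after 10 min at 25 °C. Activity is compared across ATP levels.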
Target sequence in this assay (P48730 whole entry, looked up, the tested form may be a part, canonical isoform): as above

[11] = molecular target: Casein kinase I isoform gamma-3 (Homo sapiens) (UniProt Q9Y6M4); test: Binding affinity to wild-type human full length CSNK1G3 (M1 to K447 residues) expressed in bacterial expression system at 10 uM by Kinomescan method relative to control; summary of the method: as §1
Chain of Casein kinase I isoform gamma-3 (Homo sapiens) (Q9Y6M4 whole entry, looked up, the tested form may be a part, canonical isoform): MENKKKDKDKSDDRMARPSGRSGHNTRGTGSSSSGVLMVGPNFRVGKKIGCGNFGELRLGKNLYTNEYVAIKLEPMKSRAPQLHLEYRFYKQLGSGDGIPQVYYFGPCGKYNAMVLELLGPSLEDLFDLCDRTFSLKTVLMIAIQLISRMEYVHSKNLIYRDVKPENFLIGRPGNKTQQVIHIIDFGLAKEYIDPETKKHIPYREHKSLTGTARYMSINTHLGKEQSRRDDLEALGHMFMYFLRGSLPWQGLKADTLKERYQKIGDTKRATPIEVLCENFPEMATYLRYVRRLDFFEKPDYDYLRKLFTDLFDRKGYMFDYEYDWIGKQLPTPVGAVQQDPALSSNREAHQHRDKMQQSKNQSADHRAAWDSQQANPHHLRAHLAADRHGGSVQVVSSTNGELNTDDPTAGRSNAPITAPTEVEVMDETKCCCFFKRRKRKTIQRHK

PBL [12] = test: Cytotoxicity against PHA-stimulated human PBL assessed as inhibition of cell growth after 72 hrs by resazurin based assay
Summary of the method: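 PBL isolated from buffy coats by Lymphoprep density gradient, held overnight in RPMI-1640 with 10% FBS. Non-adherent cells at 5×10^5 cells/mL with 2.5 µg/mL PHA. 72 h compound exposure; viability by resazurin fluorescence at 590 nm over 4 h.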

[13] = molecular target: Casein kinase I isoform alpha (Homo sapiens) (UniProt P48729); test: Binding affinity to wild-type human partial length CSNK1A1 (M1 to L301 residues) expressed in mammalian expression system at 10 uM by Kinomescan method relative to control; summary of the method: as §1
Chain of Casein kinase I isoform alpha (Homo sapiens) (P48729 2-337 limits assumed): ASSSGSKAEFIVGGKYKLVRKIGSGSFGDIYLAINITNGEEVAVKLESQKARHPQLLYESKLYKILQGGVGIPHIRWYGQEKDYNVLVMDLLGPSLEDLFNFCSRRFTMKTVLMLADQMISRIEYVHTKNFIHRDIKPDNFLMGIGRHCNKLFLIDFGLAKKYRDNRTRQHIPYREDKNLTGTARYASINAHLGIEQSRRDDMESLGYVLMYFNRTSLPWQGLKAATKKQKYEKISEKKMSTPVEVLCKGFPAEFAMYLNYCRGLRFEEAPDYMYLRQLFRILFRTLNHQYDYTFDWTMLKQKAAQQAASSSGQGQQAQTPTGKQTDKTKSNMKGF

[14] = molecular target: T3, Casein kinase I isoform epsilon; test: Inhibition of wild-type human CK1epsilon using PLSRTLpSVASLPGL as substrate incubated for 70 mins in presence of ATP by Kinase-Glo luminescence assay
Target sequence in this assay (P49674 whole entry, the tested form may be a part, canonical isoform): as the sequence (P49674 whole entry, looked up, the tested form may be a part, canonical isoform) above

[15] = molecular target: T1, Casein kinase I isoform delta; test: Inhibition of wild-type human CK1delta using PLSRTLpSVASLPGL as substrate incubated for 40 mins in presence of ATP by Kinase-Glo luminescence assay
Target sequence in this assay (P48730 whole entry, the tested form may be a part, canonical isoform): as the sequence (P48730 whole entry, looked up, the tested form may be a part, canonical isoform) above

[16] = Inhibition of porcine brain CK1delta using RRKHAAIGpSAYSITA as substrate incubated for 30 mins in presence of [gamma-33P]ATP by scintillation counting method; type: tissue-based, Sus scrofa domesticus

Row | inhibition [1] [%] | IC50 [9] [nM] | Compound | also measured
1 | 9.7 |  | COc1cc(OC)cc(-c2nc3nc(NCc4ccc(Cl)cc4)nc(N)n3n2)c1 | 
2 | 85.3 | 180 | Nc1nc(NCc2ccccc2)nc2nc(-c3cc(O)cc(O)c3)nn12 | Activity [2]: 14%; Activity [3]: 14%; IC50 (PBL [4]): > 10000 nM; IC50 [5]: 300 nM; Activity [6]: 32%; Activity [7]: 20%; IC50 (Fibroblast): > 10000 nM; Activity [8]: 1.4%; inhibition [10]: Active; Activity [11]: 14%; IC50 (PBL [12]): > 10000 nM; Activity [13]: 3.2%
3 | 9 |  | CCOC(=O)c1cnc(NCc2ccc(-c3ccccc3)cc2)n2nc(-c3cccc(O)c3)nc12 | 
4 | 18.8 |  | CCOC(=O)c1cnc(N)n2nc(-c3cc(OC)cc(OC)c3)nc12 | 
5 | 1.2 |  | CCOC(=O)c1cnc(NCc2ccccc2)n2nc(-c3cccc(O)c3)nc12 | 
6 | 79.7 | 530 | Cc1cccc(CNc2nc(N)n3nc(-c4cc(O)cc(O)c4)nc3n2)c1 | 
7 | 50.3 |  | CCOC(=O)c1cnc(N)n2nc(-c3ccc(OC)cc3)nc12 | 
8 | 11.3 |  | CCOC(=O)c1cnc(NCc2ccc(OC)c(OC)c2)n2nc(-c3ccc(F)cc3)nc12 | 
9 | 95.8 | 750 | Nc1nc(NCc2ccc(Cl)cc2)nc2nc(-c3cc(O)cc(O)c3)nn12 | 
10 | -8.5 |  | Oc1cccc(-c2nc3nc(NCc4ccccc4)nc(NCc4ccccc4)n3n2)c1 | 
11 | 18.1 |  | COc1cccc(-c2nc3nc(NCc4ccccc4)nc(N)n3n2)c1 | 
12 | 93 | 1260 | NCCNC(=O)c1cnc(N)n2nc(-c3cccc(O)c3)nc12 | 
13 | 10.5 |  | COc1cc(OC)cc(-c2nc3nc(NCc4ccc(F)cc4)nc(N)n3n2)c1 | 
14 | 84.2 | 5320 | CC(C)(C)OC(=O)NCCNC(=O)c1cnc(N)n2nc(-c3cc(O)cc(O)c3)nc12 | 
15 | 93.6 | 210 | NCCNC(=O)c1cnc(N)n2nc(-c3cc(O)cc(O)c3)nc12 | 
16 | 68.6 | 3300 | COc1cc(O)cc(-c2nc3nc(NC4CCCCC4)nc(N)n3n2)c1 | 
17 | 4.5 |  | COc1cc(OC)cc(-c2nc3nc(NCc4ccccc4)nc(N)n3n2)c1 | 
18 | 97.8 | 480 | CCOC(=O)c1cnc(N)n2nc(-c3cc(O)cc(O)c3)nc12 | 
19 | 62.2 | 8670 | CCOC(=O)c1cnc(N)n2nc(-c3ccccc3)nc12 | 
20 | 44.7 |  | CCOC(=O)c1cnc(N)n2nc(-c3ccc(F)cc3)nc12 | 
21 | 22.4 |  | CCOC(=O)c1cnc(N)n2nc(-c3cc4ccccc4[nH]3)nc12 | 
22 | 70.4 | 1320 | Nc1nc(NCc2ccccc2)nc2nc(-c3ccc(O)cc3)nn12 | 
23 | 89.3 | 670 | Nc1nc(NC2CCCCC2)nc2nc(-c3cc(O)cc(O)c3)nn12 | 
24 | 39.7 |  | CCOC(=O)c1cnc(N)n2nc(-c3ccc(OCc4ccccc4)cc3)nc12 | 
25 | 35.7 |  | CCOC(=O)c1cnc(NCc2ccc(OC)c(OC)c2)n2nc(-c3ccccc3)nc12 | 
26 | 13.9 |  | COc1cc(OC)cc(-c2nc3nc(NCc4cccc(C)c4)nc(N)n3n2)c1 | 

Row | inhibition [1] [%] | IC50 [9] [nM] | Compound | also measured
27 | 80.2 | 740 | Nc1nc(NCc2ccccc2)cc2nc(-c3cc(O)cc(O)c3)nn12 | 
28 | 90.4 | 320 | CCNC(=O)c1cnc(N)n2nc(-c3cccc(O)c3)nc12 | 
29 |  |  | Nc1nccc(-c2c(-c3ccc(F)cc3)ncn2C2CCN(Cc3ccon3)CC2)n1 | IC50 [14]: 17 nM; IC50 [15]: 3.9 nM
30 | 17.5 |  | CCOC(=O)c1cnc(NCc2ccc(-c3ccccc3)cc2)n2nc(-c3cccc(OC)c3)nc12 | 
31 | 10.9 |  | CCOC(=O)c1cnc(NCc2ccccc2)n2nc(-c3cccc(OC)c3)nc12 | 
32 | 86.1 | 990 | CCNC(=O)c1cnc(N)n2nc(-c3cc(O)cc(O)c3)nc12 | 
33 | 66.8 | 16600 | CCOC(=O)c1cnc(N)n2nc(-c3cccc(N)c3)nc12 | 
34 | 21.6 |  | CCOC(=O)c1cnc(N)n2nc(-c3cccc([N+](=O)[O-])c3)nc12 | 
35 | 53.7 | 15200 | CCOC(=O)c1cnc(N)n2nc(-c3cccc(F)c3)nc12 | 
36 | 19.4 |  | COc1cc(OC)cc(-c2nc3cc(NCc4ccccc4)nc(N)n3n2)c1 | 
37 | 66.6 | 15200 | CCOC(=O)c1cnc(N)n2nc(C)nc12 | 
38 | 75.8 | 26700 | Nc1ncc(C(=O)O)c2nc(-c3cccc(O)c3)nn12 | 
39 | 98 | 4750 | CCOC(=O)c1cnc(N)n2nc(-c3ccc(O)c(O)c3)nc12 | 
40 |  |  | CCC(CO)Nc1nc(NCc2ccc(-c3ccccn3)cc2)c2ncn(C(C)C)c2n1 (configuration not stated) | IC50 [16]: 400 nM
41 | 76.8 | 12300 | CCOC(=O)c1cnc(N)n2nc(C3CCCC3)nc12 | 
42 | 7.1 |  | CCOC(=O)c1cnc(NC)n2nc(-c3cccc(O)c3)nc12 | 
43 | 33.5 |  | COc1cc(OC)cc(-c2nc3cc(N(C)C)nc(N)n3n2)c1 | 
44 | 75.2 | 300 | Nc1nc(NCc2ccccc2)cc2nc(-c3cccc(O)c3)nn12 | 
45 | 84.2 | 460 | Nc1nc(NCc2ccccc2)nc2nc(-c3cccc(O)c3)nn12 | 
46 | 87 | 470 | Nc1nc(NCc2ccc(F)cc2)nc2nc(-c3cc(O)cc(O)c3)nn12 | 
47 | 16.8 |  | CC(C)(C)OC(=O)NCCNC(=O)c1cnc(N)n2nc(-c3cccc(O)c3)nc12 | 
48 | 93.8 | 910 | Nc1nc(NCc2ccccc2)nc2nc(-c3ccc(O)c(O)c3)nn12 | 
49 | 88.9 | 2060 | CCOC(=O)c1cnc(N)n2nc(-c3cccc(O)c3)nc12 | 
50 | 39.3 |  | CCOC(=O)c1cnc(N)n2nc(-c3ccc(O)cc3)nc12 | 
51 | 59.7 | 20200 | CCOC(=O)c1cnc(N)n2nc(-c3ccncc3)nc12 | 
52 | 52 | 25000 | CCOC(=O)c1cnc(N)n2nc(-c3cccc(OC)c3)nc12 | 
